Reference: ChEMBL document CHEMBL4000205, “Synthesis and molecular modelling studies of phenyl linked oxadiazole-phenylhydrazone hybrids as potent antileishmanial agents” (Eur J Med Chem, 2017)

Tests used:
THP-1 = assay: Cytotoxicity against human THP1 cells; type: cell-based
Leishmania major [1] = assay: Antileishmanial activity against promastigote form of Leishmania major JISH118 infected in human THP1 cells by Giemsa staining; type: functional, cell-based; settings: JISH118, THP-1
Outline: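 THP-1 cells grown in RPMI-1640 with 1% L-glutamine and 10% HIFBS, seeded at 5.0 x 10^4 macrophages/well and made adherent with PMA for 3 days at 37 °C, 5% CO2. Infected with stationary-stage L. major promastigotes (cultured at 26°C in Schneider's medium) at macrophage:parasite 1:5, held at 34 °C for 48 h. Extracellular parasites washed out, compounds added at various concentrations. Activity from % infected cells versus untreated after methanol fixation and Giemsa staining; triplicate.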

U-937 [2] = assay: Cytotoxicity against human U937 cells up to 50 uM; type: cell-based
[3] = Selectivity index, ratio of IC50 for human THP1 cells to IC50 for promastigote form of Leishmania major JISH118 infected in human THP1 cells; type: toxicity, cell-based; settings: read-out: Ratio IC50
Outline: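 Selectivity index taken as the IC50 in THP-1 cells divided by the antileishmanial IC50 from infected THP-1 macrophages.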

U-937 [4] = assay: Cytotoxicity against human U937 cells; type: cell-based
Leishmania major [5] = assay: Potency index, ratio of pentamidine IC50 to test compound IC50 for promastigote form of Leishmania major JISH118 infected in human THP1 cells; type: functional

SMILES | IC50 (Leishmania major [1]) [µM] | IC50 (THP-1) [µM] | Activity (U-937 [2]) | selectivity ratio [3] | IC50 (U-937 [4]) [µM] | Ratio IC50 (Leishmania major [5])
COc1ccccc1-c1nnc(-c2ccc(C(=O)N/N=C/c3ccc(Cl)cc3)cc2)o1 | 34.1 | – | Non-Toxic | – | – | –
COc1ccccc1-c1nnc(-c2ccc(C(=O)N/N=C/c3cccc(O)c3O)cc2)o1 | 1.4 | 102 | Non-Toxic | 72.6 | – | –
COc1ccccc1-c1nnc(-c2ccc(C(=O)N/N=C/c3ccc(Cl)cc3Cl)cc2)o1 | 5.12 | 78.8 | – | 15.4 | 75.6 | –
COc1ccc(/C=N/NC(=O)c2ccc(-c3nnc(-c4ccccc4OC)o3)cc2)cc1O | 6.4 | 260 | Non-Toxic | 40.6 | – | –
COc1ccccc1-c1nnc(-c2ccc(C(=O)N/N=C/c3ccccn3)cc2)o1 | 9.06 | 67 | – | 7.4 | 68.6 | –
COc1ccccc1-c1nnc(-c2ccc(C(=O)N/N=C/c3cccc(F)c3)cc2)o1 | 6.35 | 353 | Non-Toxic | 55.6 | – | –
COc1ccccc1-c1nnc(-c2ccc(C(=O)N/N=C/c3c(O)cc(O)cc3O)cc2)o1 | 4.78 | 12.4 | – | 2.6 | 15.2 | –
COc1ccccc1-c1nnc(-c2ccc(C(=O)N/N=C/c3ccncc3)cc2)o1 | 38.5 | 173 | Non-Toxic | 4.5 | – | –
COc1ccc(O)c(/C=N/NC(=O)c2ccc(-c3nnc(-c4ccccc4OC)o3)cc2)c1 | 16.3 | 303 | Non-Toxic | 18.6 | – | –
COc1ccccc1-c1nnc(-c2ccc(C(=O)N/N=C/c3cccc([N+](=O)[O-])c3)cc2)o1 | 74.2 | 119 | Non-Toxic | 1.6 | – | –
COc1ccccc1-c1nnc(-c2ccc(C(=O)N/N=C/c3ccc(O)cc3O)cc2)o1 | 3.78 | 104 | Non-Toxic | 27.5 | – | –
COc1ccc(/C=N/NC(=O)c2ccc(-c3nnc(-c4ccccc4OC)o3)cc2)c(O)c1 | 6.6 | 308 | Non-Toxic | 46.6 | – | –
COc1ccccc1-c1nnc(-c2ccc(C(=O)N/N=C/c3cccnc3)cc2)o1 | 46.5 | 167 | Non-Toxic | 3.6 | – | –
COc1ccccc1-c1nnc(-c2ccc(C(=O)N/N=C/c3ccc(O)c(O)c3)cc2)o1 | 0.95 | 100 | Non-Toxic | 105 | – | 7
COc1ccccc1-c1nnc(-c2ccc(C(=O)N/N=C/c3cccc(O)c3)cc2)o1 | 18.1 | 398 | Non-Toxic | 22 | – | –
COc1ccccc1-c1nnc(-c2ccc(C(=O)N/N=C/c3ccccc3[N+](=O)[O-])cc2)o1 | 64.5 | 161 | Non-Toxic | 2.5 | – | –
N=C(N)c1ccc(OCCCCCOc2ccc(C(=N)N)cc2)cc1 [PENTAMIDINE] | – | 7.7 | – | 1.1 | 6.02 | –

Continued, in another order:

IC50 (Leishmania major [1]) [µM] | SMILES | IC50 (THP-1) [µM] | Activity (U-937 [2]) | selectivity ratio [3] | IC50 (U-937 [4]) [µM] | Ratio IC50 (Leishmania major [5])
4.46 | COc1ccccc1-c1nnc(-c2ccc(C(=O)N/N=C/c3cc(O)ccc3O)cc2)o1 | 100 | Non-Toxic | 22.4 | – | –
5.18 | COc1ccccc1-c1nnc(-c2ccc(C(=O)N/N=C/c3ccccc3F)cc2)o1 | 313 | Non-Toxic | 60.4 | – | –
56.5 | COc1ccccc1-c1nnc(-c2ccc(C(=O)N/N=C/c3ccc([N+](=O)[O-])cc3)cc2)o1 | 203 | Non-Toxic | 3.6 | – | –
34.1 | COc1ccccc1-c1nnc(-c2ccc(C(=O)N/N=C/c3ccccc3C)cc2)o1 | – | Non-Toxic | – | – | –
4.14 | COc1ccccc1-c1nnc(-c2ccc(C(=O)N/N=C/c3ccccc3O)cc2)o1 | 207 | Non-Toxic | 50 | – | –
29.6 | COc1ccccc1-c1nnc(-c2ccc(C(=O)N/N=C/c3ccc(C)cc3)cc2)o1 | – | Non-Toxic | – | – | –
7.45 | COc1ccccc1-c1nnc(-c2ccc(C(=O)N/N=C/c3ccc(O)cc3)cc2)o1 | 261 | Non-Toxic | 35 | – | –
29.1 | COc1ccccc1-c1nnc(-c2ccc(C(=O)N/N=C/c3ccccc3Cl)cc2)o1 | – | Non-Toxic | – | – | –
20.7 | COc1ccccc1-c1nnc(-c2ccc(C(=O)N/N=C/c3cccc(Cl)c3)cc2)o1 | – | Non-Toxic | – | – | –
40.2 | COc1ccccc1-c1nnc(-c2ccc(C(=O)N/N=C/c3cccc(C)c3)cc2)o1 | – | Non-Toxic | – | – | –
0.98 | COc1ccccc1-c1nnc(-c2ccc(C(=O)N/N=C/c3cc(O)c(O)cc3O)cc2)o1 | 5.4 | – | 5.5 | 7.46 | –
78.6 | COc1cccc(/C=N/NC(=O)c2ccc(-c3nnc(-c4ccccc4OC)o3)cc2)c1 | – | Non-Toxic | – | – | –
14.2 | COc1ccccc1-c1nnc(-c2ccc(C(=O)N/N=C/c3ccc(F)cc3)cc2)o1 | 427 | Non-Toxic | 30.1 | – | –
74.2 | COc1ccc(/C=N/NC(=O)c2ccc(-c3nnc(-c4ccccc4OC)o3)cc2)cc1 | – | Non-Toxic | – | – | –
